Measurements reported in ChEMBL document CHEMBL5143736, “Discovery and Optimization of a Synthetic Class of Nectin-4-Targeted CD137 Agonists for Immuno-oncology” (J Med Chem, 2022).
In brackets after ≈: the same amount, converted by molar mass. Activity calls are given as the source filed them. The rule behind the calls is not given here.

Key:
[1] = target: T1, Tumor necrosis factor receptor superfamily member 9 (Homo sapiens, UniProt Q07011); assay: Binding affinity to human CD137 assessed as dissociation constant by surface plasmon resonance analysis
T1 sequence (Q07011 whole entry): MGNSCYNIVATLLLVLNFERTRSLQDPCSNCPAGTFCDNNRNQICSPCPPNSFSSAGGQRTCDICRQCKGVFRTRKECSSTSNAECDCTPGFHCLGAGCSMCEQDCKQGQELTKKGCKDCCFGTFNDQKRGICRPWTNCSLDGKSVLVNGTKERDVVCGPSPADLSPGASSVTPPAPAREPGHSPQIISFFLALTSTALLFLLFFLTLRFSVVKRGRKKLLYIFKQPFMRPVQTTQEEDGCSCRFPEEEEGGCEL
Outline: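 Biacore T200 SPR, human CD137, 25 °C. Peptide series in PBS/0.05% Tween 20 with 0.5% DMSO: top 500 nM (threefold) or 10 μM (twofold), 6 further dilutions. Flow 90 μL/min, 60 s association, 100–600 s dissociation, glycine pH 2 regeneration. DMSO-corrected and double-referenced; kinetic fit gives ka, kd, KD.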

[2] = target: T1, Tumor necrosis factor receptor superfamily member 9; assay: Binding affinity to human CD137 assessed as dissociation constant using 1:1 Nectin-4/CD137 by surface plasmon resonance analysis; details: filed as agonist
Outline: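 Biacore T200 SPR against human CD137 protein at 25 °C. Peptide series in PBS/0.05% Tween 20 with 0.5% final DMSO; top concentration 500 nM (6 further threefold dilutions) or 10 μM (6 further twofold dilutions). 60 s association, 100–600 s dissociation, 10 mM glycine pH 2 regeneration. Data DMSO-corrected and double-referenced; kinetic fit gives ka, kd and KD.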

PBMC [3] = assay: […] activity in human PBMC stimulated with anti-CD3-mediated CD137 expression in cocultured with […] cell line assessed as increase in secretion of IFN gamma incubated for 48 hrs by Luminex assay; assay type: functional, cell-based; details: DDE = dose-dependent effect
Outline: (§1)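 Healthy-donor PBMCs were thawed into R10 medium and cocultured with HT1376 cells at 10:1 effector:target (1×10^5 PBMC:1×10^4 tumor cells per well). Soluble anti-CD3 OKT3 (100 ng/mL) was added on day 0, then compound, 37 °C, 5% CO2. Supernatant IFNγ and IL-2 taken at 24 and 48 h, measured by Luminex. Four-parameter fit, n = 3, repeated in multiple donors.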

PBMC [4] = assay: […] activity in human PBMC stimulated with anti-CD3-mediated CD137 expression in cocultured with […] cell line assessed as increase in secretion of IL2 incubated for 48 hrs by Luminex assay; assay type: functional, cell-based; details: DDE = dose-dependent effect; outline: as §1
[5] = Half life in Sprague-Dawley rat at 2 mg/kg, iv by LC/MS/MS analysis; details: in vivo
[6] = Thermodynamic solubility of the compound in phosphate buffer at pH 7.4; assay type: physicochemical; details: read-out: Therm_solubility
Outline: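 Thermodynamic solubility measured in 50 mM phosphate buffer, pH 7.4.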

[7] = Plasma clearance in Cynomolgus monkey at 1 mg/kg, iv administered for 30 min by LC-MS/MS analysis; assay type: ADME, organism-based, Macaca fascicularis
Outline: (§2)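 Male naïve cynomolgus monkeys received 1 mg/kg as a 30 min IV infusion in 25 mM histidine HCl, 10% sucrose, pH 7 (n = 2 animals/compound). Serial K2-EDTA plasma was protein-precipitated with internal standard and analysed by LC–MS/MS (Orbitrap, positive ion). Noncompartmental analysis gave clearance, Vdss and terminal half-life.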

[8] = Volume of distribution at steady state in Cynomolgus monkey at 1 mg/kg, iv administered for 30 min by LC-MS/MS analysis; assay type: ADME, organism-based, Macaca fascicularis; details: plasma, read-out: Vdss; outline: as §2
[9] = Half life in Cynomolgus monkey at 1 mg/kg, iv administered for 30 min by LC-MS/MS analysis; assay type: ADME, organism-based, Macaca fascicularis; details: plasma; outline: as §2
[10] = target: T1, Tumor necrosis factor receptor superfamily member 9; assay: Agonist activity at human CD137 expressed in Jurkat T cells co-expressing response element driven luciferase reporter gene assessed as fold change in EC50 at 1:1 Nectin-4/CD137 ratio measured after 6 hrs by HT1376/CD137 reporter co-culture assay; assay type: cell-based; details: filed as agonist
[11] = target: T1, Tumor necrosis factor receptor superfamily member 9; assay: Agonist activity at human CD137 expressed in Jurkat T cells co-expressing response element driven luciferase reporter gene assessed as fold change in Emax at 1:1 Nectin-4/CD137 ratio measured after 6 hrs by HT1376/CD137 reporter co-culture assay; assay type: cell-based; details: filed as agonist
CT26 [12] = assay: Antitumor activity against mouse CT26 cells expressed in CD137 transfected in BALB/c mouse at 1mg/kg, qd
CT26 [13] = assay: Antitumor activity against mouse CT26 cells expressed in CD137 transfected in BALB/c mouse at 5 mg/kg, ip
[14] = target: T1, Tumor necrosis factor receptor superfamily member 9; assay: Induction of recombinant human CD137 assessed as increase in fold change in EC50 incubated for 6 hrs by luminescence based microplate reader assay; details: filed as agonist
[15] = target: T1, Tumor necrosis factor receptor superfamily member 9; assay: Induction of recombinant human CD137 assessed as increase in fold change in Emax incubated for 6 hrs by luminescence based microplate reader assay; details: filed as agonist

In the case of CCCC[C@@H]1NC(=O)[C@H](Cc2ccc(O)cc2)NC(=O)[C@@H]2CCCN2C(=O)[C@H](CC(N)=O)NC(=O)[C@H](C)NC(=O)[C@H](Cc2ccccc2)NC(=O)[C@@H]2CSCCC(=O)N3CN(CN(C3)C(=O)CCSC[C@H](NC(C)=O)C(=O)N[C@@H](CC(C)(C)C)C(=O)N3CCC[C@H]3C(=O)N[C@@H](CCC(=O)O)C(=O)N[C@H](CCCCNC(=O)CCc3cn(CCOCCOCCOCCOCCOCCC(=O)N[C@H]4CSCCC(=O)N5CN6CN(C5)C(=O)CCSC[C@H](NC(=O)[C@@H](CC(=O)O)NC(=O)[C@H](Cc5cccc7ccccc57)NC(=O)[C@@H]5CCCN5C4=O)C(=O)N[C@@H](CCSC)C(=O)N[C@@H](CCCCNC(=N)N)C(=O)N[C@@H](CC(=O)O)C(=O)N[C@@H](Cc4c[nH]c5ccccc45)C(=O)N[C@@H](CO)C(=O)N[C@@H]([C@@H](C)O)C(=O)N4CCC[C@H]4C(=O)N4C[C@H](O)C[C@H]4C(=O)N[C@@H](Cc4c[nH]c5ccccc45)C(=O)N[C@H](C(N)=O)CSCCC6=O)nn3)C(=O)N3CCC[C@H]3C(=O)N[C@@H](Cc3ccc(O)cc3)C(=O)N2)C(=O)CCSC[C@@H](C(N)=O)NC1=O, the Kd [1] is reported as 878 nM.

In the case of CCCC[C@@H]1NC(=O)[C@H](Cc2ccc(O)cc2)NC(=O)[C@@H]2CCCN2C(=O)[C@H](CC(=O)O)NC(=O)[C@H](C)NC(=O)[C@H](Cc2ccccc2)NC(=O)[C@@H]2CSCCC(=O)N3CN(CN(C3)C(=O)CCSC[C@@H](C(=O)N[C@@H](CNC(=O)CCc3cn(CCOCCOCCOCCOCCOCCOCCOCCOCCOCCOCCNC(=O)N[C@H]4CSCCC(=O)N5CN6CN(C5)C(=O)CCSC[C@H](NC(=O)[C@@H](CC(=O)O)NC(=O)[C@H](Cc5cccc7ccccc57)NC(=O)[C@@H]5CCCN5C4=O)C(=O)N[C@@H](CCSC)C(=O)N[C@@H](CCCCNC(=N)N)C(=O)N[C@@H](CC(=O)O)C(=O)N[C@@H](Cc4c[nH]c5ccccc45)C(=O)N[C@@H](CO)C(=O)N[C@@H]([C@@H](C)O)C(=O)N4CCC[C@H]4C(=O)N4C[C@H](O)C[C@H]4C(=O)N[C@@H](Cc4c[nH]c5ccccc45)C(=O)N[C@H](C(N)=O)CSCCC6=O)nn3)C(N)=O)NC1=O)C(=O)CCSC[C@H](NC(=O)[C@H](C)NC(C)=O)C(=O)NC([C@@H](C)CC)C(=O)N[C@@H](CCC(=O)O)C(=O)N[C@@H](CCC(=O)O)C(=O)NCC(=O)N[C@@H](CCC(N)=O)C(=O)N[C@@H](Cc1ccc(O)cc1)C(=O)N2 (stereo not given in full), the Activity [2] is reported as 73 nM.

With CCCC[C@@H]1NC(=O)[C@H](Cc2ccc(O)cc2)NC(=O)[C@@H]2CCCN2C(=O)[C@H](CC(=O)O)NC(=O)[C@H](C)NC(=O)[C@H](Cc2ccccc2)NC(=O)[C@@H]2CSCCC(=O)N3CN(CN(C3)C(=O)CCSC[C@@H](C(=O)N[C@@H](CNC(=O)CCc3cn(CCOCCOCCOCCOCCOCCOCCOCCOCCOCCOCCOCCOCCC(=O)NCCC(=O)N(C)CC(=O)N(C)CC(=O)N(C)CC(=O)N(C)CC(=O)N(C)CC(=O)N(C)CC(=O)N(C)CC(=O)N(C)CC(=O)N(C)CC(=O)N(C)CC(=O)N[C@H]4CSCCC(=O)N5CN6CN(C5)C(=O)CCSC[C@H](NC(=O)[C@@H](CC(=O)O)NC(=O)[C@H](Cc5cccc7ccccc57)NC(=O)[C@@H]5CCCN5C4=O)C(=O)N[C@H](CCSC)C(=O)N[C@@H](CCCCNC(=N)N)C(=O)N[C@H](CC(=O)O)C(=O)N[C@@H](Cc4c[nH]c5ccccc45)C(=O)N[C@@H](CO)C(=O)N[C@@H]([C@H](C)O)C(=O)N4CCC[C@H]4C(=O)N4C[C@H](O)C[C@H]4C(=O)N[C@@H](Cc4c[nH]c5ccccc45)C(=O)N[C@H](C(N)=O)CSCCC6=O)nn3)C(N)=O)NC1=O)C(=O)CCSC[C@H](NC(C)=O)C(=O)N[C@@H](CC(C)(C)C)C(=O)N1CCC[C@H]1C(=O)N[C@@H](CCC(=O)O)C(=O)N[C@@H](C)C(=O)N1CCC[C@H]1C(=O)N[C@@H](Cc1ccc(O)cc1)C(=O)N2 the Activity (PBMC [3]) was “Dde”, the Activity (PBMC [4]) was “Dde” and the half-life [5] was 21.6 min.

In the case of CCCC[C@@H]1NC(=O)[C@H](Cc2ccc(O)cc2)NC(=O)[C@@H]2CCCN2C(=O)[C@H](CC(=O)O)NC(=O)[C@H](C)NC(=O)[C@H](Cc2ccccc2)NC(=O)[C@@H]2CSCCC(=O)N3CN(CN(C3)C(=O)CCSC[C@@H](C(=O)N[C@@H](C)C(N)=O)NC1=O)C(=O)CCSC[C@H](NC(C)=O)C(=O)N[C@@H](CC(C)(C)C)C(=O)N1CCC[C@H]1C(=O)N[C@@H](CCC(=O)O)C(=O)N[C@H](CCCCNC(=O)CCc1cn(CCOCCOCCOCCOCCOCCC(=O)N[C@H]3CSCCC(=O)N4CN5CN(C4)C(=O)CCSC[C@H](NC(=O)[C@@H](CC(=O)O)NC(=O)[C@H](Cc4cccc6ccccc46)NC(=O)[C@@H]4CCCN4C3=O)C(=O)N[C@@H](CCSC)C(=O)N[C@@H](CCCCNC(=N)N)C(=O)N[C@@H](CC(=O)O)C(=O)N[C@@H](Cc3c[nH]c4ccccc34)C(=O)N[C@@H](CO)C(=O)N[C@@H]([C@@H](C)O)C(=O)N3CCC[C@H]3C(=O)N3C[C@H](O)C[C@H]3C(=O)N[C@@H](Cc3c[nH]c4ccccc34)C(=O)N[C@H](C(N)=O)CSCCC5=O)nn1)C(=O)N1CCC[C@H]1C(=O)N[C@@H](Cc1ccc(O)cc1)C(=O)N2, the Activity (PBMC [3]) is reported as “Dde”, the Activity (PBMC [4]) is reported as “Dde” and the solubility thermodynamic [6] is reported as 29 mg/mL (≈ 6.16 mM). It also gave a clearance [7] of 30 mL/min/kg, a Vd [8] of 0.6 L/kg and a half-life [9] of 30 min. For the same compound, the fold change (FC) [10] was 8.3, the fold change (FC) [11] was 2 and the half-life [5] was 55.8 min. For the same compound, the Activity (CT26 [12]) was “Active”, the Activity (CT26 [13]) was “Active” and the fold change (FC) [14] was 8.3. It also gave a fold change (FC) [15] of 2.

Compound CCCC[C@@H]1NC(=O)[C@H](Cc2ccc(O)cc2)NC(=O)[C@@H]2CCCN2C(=O)[C@H](CC(=O)O)NC(=O)[C@H](C)NC(=O)[C@H](Cc2ccccc2)NC(=O)[C@@H]2CSCCC(=O)N3CN(CN(C3)C(=O)CCSC[C@@H](C(=O)N[C@@H](CNC(=O)CCOCCOCCOCCOCCOCCn3cc(CCC(=O)N[C@H]4CSCCC(=O)N5CN6CN(C5)C(=O)CCSC[C@H](NC(=O)[C@@H](CC(=O)O)NC(=O)[C@H](Cc5cccc7ccccc57)NC(=O)[C@@H]5CCCN5C4=O)C(=O)N[C@@H](CCSC)C(=O)N[C@@H](CCCCNC(=N)N)C(=O)N[C@@H](CC(=O)O)C(=O)N[C@@H](Cc4c[nH]c5ccccc45)C(=O)N[C@@H](CO)C(=O)N[C@@H]([C@@H](C)O)C(=O)N4CCC[C@H]4C(=O)N4C[C@H](O)C[C@H]4C(=O)N[C@@H](Cc4c[nH]c5ccccc45)C(=O)N[C@H](C(N)=O)CSCCC6=O)nn3)C(N)=O)NC1=O)C(=O)CCSC[C@H](NC(C)=O)C(=O)N[C@@H](CC(C)(C)C)C(=O)N1CCC[C@H]1C(=O)N[C@@H](CCC(=O)O)C(=O)N[C@H](C)C(=O)N1CCC[C@H]1C(=O)N[C@@H](Cc1ccc(O)cc1)C(=O)N2 has a half-life [5] of 57.6 min.

Compound CCCC[C@@H]1NC(=O)[C@H](Cc2ccc(O)cc2)NC(=O)[C@@H]2CCCN2C(=O)[C@H](CCC(=O)O)NC(=O)[C@H](C)NC(=O)[C@H](Cc2ccccc2)NC(=O)[C@@H]2CSCCC(=O)N3CN(CN(C3)C(=O)CCSC[C@H](NC(C)=O)C(=O)N[C@@H](CC(C)(C)C)C(=O)N3CCC[C@H]3C(=O)N[C@@H](CCC(=O)O)C(=O)N[C@H](CCCCNC(=O)CCc3cn(CCOCCOCCOCCOCCOCCC(=O)N[C@H]4CSCCC(=O)N5CN6CN(C5)C(=O)CCSC[C@H](NC(=O)[C@@H](CC(=O)O)NC(=O)[C@H](Cc5cccc7ccccc57)NC(=O)[C@@H]5CCCN5C4=O)C(=O)N[C@@H](CCSC)C(=O)N[C@@H](CCCCNC(=N)N)C(=O)N[C@@H](CC(=O)O)C(=O)N[C@@H](Cc4c[nH]c5ccccc45)C(=O)N[C@@H](CO)C(=O)N[C@@H]([C@@H](C)O)C(=O)N4CCC[C@H]4C(=O)N4C[C@H](O)C[C@H]4C(=O)N[C@@H](Cc4c[nH]c5ccccc45)C(=O)N[C@H](C(N)=O)CSCCC6=O)nn3)C(=O)N3CCC[C@H]3C(=O)N[C@@H](Cc3ccc(O)cc3)C(=O)N2)C(=O)CCSC[C@@H](C(N)=O)NC1=O has a Kd [1] of 2370 nM.
